Laboratory results: ChEMBL document CHEMBL4257441, “Protection effect of intracellular melanin from Lachnum YM156 and Haikunshenxi capsule combination on adenine-induced chronic renal failure in mice” (Medchemcomm, 2017)
The source made the active and inactive calls. The rule behind the calls is not given here.

Experiments:
[1] = Cytotoxicity against human HepG2 cells assessed as cell viability at 1 to 300 ug/ml after 24 hrs by MTT assay relative to control; type: cell-based; conditions: read-out: Activity
Outline: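 HepG2 cells exposed to the melanin were read by MTT absorbance. Viability (% of control) is calculated as treated-well absorbance ×100 / control-well absorbance.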

Mus musculus [2] = experiment: Protective effect against adenine-induced chronic renal failure in ig dosed Kunming mouse assessed as decrease in nephridial IL-6 levels administered as qd for 4 successive weeks; type: functional, organism-based
Outline: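 CRF model made by chronic dietary adenine in male Kunming mice (20 ± 5 g); oral dosing at 100 or 200 mg kg–1, alone or with Haikunshenxi capsule; ten mice per group. Kidney tissue TNF-α, IL-1β and IL-6 measured as pg per mg protein, and iNOS activity as U mg–1 protein.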

Mus musculus [3] = experiment: Protective effect against adenine-induced chronic renal failure in ig dosed Kunming mouse assessed as reduction in kidney index administered as qd for 4 successive weeks measured 24 hrs post last dose
Mus musculus [4] = experiment: Protective effect against adenine-induced chronic renal failure in Kunming mouse assessed as nephridial GSH-PX levels at 100 mg/kg, ig qd administered for 4 successive weeks with haikunshenxi capsule by colorimetric method (reference value: 688.45 +/- 12.67 U/L); type: functional
Mus musculus [5] = experiment: Protective effect against adenine-induced chronic renal failure in Kunming mouse assessed as nephridial IL-6 levels at 200 mg/kg, ig qd administered for 4 successive weeks with haikunshenxi capsule (reference value: 20.85 +/- 0.11 pg/ml); type: functional
Mus musculus [6] = experiment: Protective effect against adenine-induced chronic renal failure in Kunming mouse assessed as nephridial MDA levels at 200 mg/kg, ig qd administered for 4 successive weeks by thiobarbituric acid method (reference value: 5.05 +/- 0.15 nmol/ml); type: functional
Mus musculus [7] = experiment: Protective effect against adenine-induced chronic renal failure in Kunming mouse assessed as nephridial TNF-alpha levels at 200 mg/kg, ig qd administered for 4 successive weeks (reference value: 250.15 +/- 8.10 pg/ml); type: functional
Mus musculus [8] = experiment: Protective effect against adenine-induced chronic renal failure in Kunming mouse assessed as nephridial MDA levels at 100 mg/kg, ig qd administered for 4 successive weeks with haikunshenxi capsule by thiobarbituric acid method (reference value: 5.05 +/- 0.15 nmol/ml); type: functional
Mus musculus [9] = experiment: Protective effect against adenine-induced chronic renal failure in Kunming mouse assessed as reduction in renal tubular atrophy at 200 mg/kg, ig qd administered for 4 successive weeks with haikunshenxi capsule by haematoxylin and eosin dye-based optical microscopic method; type: functional, organism-based
Outline: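 Kidneys were taken from male Kunming mice given an adenine diet plus oral melanin (100 or 200 mg kg–1), with or without Haikunshenxi capsule, ten per group. Histological sections were examined at 400× for glomeruli, tubules, adenine crystals, tubular atrophy and interstitial fibrosis.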

Mus musculus [10] = experiment: Protective effect against adenine-induced chronic renal failure in ig dosed Kunming mouse assessed as increase in nephridial GSH levels administered as qd for 4 successive weeks by colorimetric method; type: functional, organism-based
Outline: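 Male Kunming mice (20 ± 5 g) given dietary adenine to induce CRF, then dosed orally at 100 or 200 mg kg–1, with or without Haikunshenxi capsule; n = 10 per group. Kidney homogenate assayed for SOD and CAT (U mg–1 protein), GSH-Px (U L–1), GSH (mg g–1 protein) and MDA (nmol mL–1).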

Cc1c(=O)c(=O)c2c3c[nH]c4c(C)c(=O)c(=O)c(c5c[nH]c1c52)c43
viability at 24 h [1]: 100%
Activity (Mus musculus [2]): Dose-dependent effect
Activity (Mus musculus [3]): Dose-dependent effect
Activity (Mus musculus [4]): 850.44 U/L
Activity (Mus musculus [5]): 10.74 pg/mL
Activity (Mus musculus [6]): 3.74 nmol/mL
Activity (Mus musculus [7]): 168.32 pg/mL
Activity (Mus musculus [8]): 3.05 nmol/mL
Activity (Mus musculus [9]): Active
Activity (Mus musculus [10]): Dose-dependent effect
